ChEMBL document CHEMBL1833887, “Synthesis and evaluation of 7-substituted 4-aminoquinoline analogues for antimalarial activity” (J Med Chem, 2011)
≈ marks a conversion by molar mass, not a printed value.

Experiments:
Plasmodium falciparum [1] = test: Antimalarial activity against chloroquine-resistant Plasmodium falciparum K1 infected in human erythrocytes assessed as reduction in parasitemia after 72 hrs by spectrophotometry; assay type: functional, organism-based; settings: K1, 72 h
Plasmodium falciparum [2] = test: Ratio of EC50 for chloroquine-resistant Plasmodium falciparum K1 infected in human erythrocytes to EC50 for chloroquine-sensitive Plasmodium falciparum 3D7 infected in human erythrocytes; assay type: functional
HepG2 = test: Cytotoxicity against human HepG2 cells assessed as intracellular ATP level after 72 hrs by Celltiter-Glo luminescent assay; assay type: cell-based; settings: HepG2, 72 h
[3] = Solubility of the compound at pH 7.4 after 18 hrs by UV spectroscopic analysis; assay type: physicochemical; settings: buffer
How it was run: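 Kinetic solubility. A 10 mM stock is diluted 1:100 into PBS pH 7.4 and incubated 18 h at room temperature, then filtered; the filtrate is mixed 1:1 with 1-propanol. UV spectrum (250–500 nm) compared by AUC with a 1-propanol/PBS reference. Single experiment in triplicate.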

[4] = Ratio of EC50 for human HepG2 cells to EC50 for Plasmodium falciparum K1 infected in human erythrocytes
[5] = Ratio of EC50 for human HepG2 cells to EC50 for Plasmodium falciparum 3D7 infected in human erythrocytes
Plasmodium falciparum [6] = test: Antimalarial activity against chloroquine-sensitive Plasmodium falciparum 3D7 infected in human erythrocytes assessed as reduction in parasitemia after 72 hrs by spectrophotometry; assay type: functional, organism-based; settings: 3D7, 72 h
[7] = Dissociation constant, pKa of the compound; assay type: physicochemical
[8] = Permeability of the compound at pH 7.4 after 30 mins by PAMPA; assay type: ADME; settings: read-out: permeability
How it was run: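 PAMPA at pH 7.4. A 10 mM DMSO stock is diluted into system solution buffer; its UV spectrum serves as reference. Membrane painted with GIT lipid, acceptor chamber holds acceptor solution buffer. Sandwich stirred for 30 min, aqueous boundary layer set to 40. Donor and acceptor UV spectra read at 250–500 nm. Permeability coefficient from the AUCs of reference, donor and acceptor. Single experiment in triplicate.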

SMILES	EC50 (Plasmodium falciparum [1])	Ratio EC50 (Plasmodium falciparum [2])	EC50 (HepG2)	solubility at 18 h [3]	Ratio EC50 [4]	Ratio EC50 [5]	EC50 (Plasmodium falciparum [6])	pKa [7]	Papp at 0.5 h [8]
COc1ccc(F)cc1CNCCCNc1ccnc2cc(Oc3ccccc3OC)ccc12	960 nM	44	6400 nM	14.5 µM (≈ 6.69 µg/mL)	7	293	22 nM	9.28	317 ×10⁻⁶ cm/s
COc1ccc(Oc2ccc3c(NCCCNCc4ccc5c(c4)OCO5)ccnc3c2)cc1	1420 nM	30.9	7900 nM	14.5 µM (≈ 6.63 µg/mL)	6	172	46 nM	9.28	317 ×10⁻⁶ cm/s
COc1cccc(CNCCCNc2ccnc3cc(Oc4ccccc4)ccc23)c1O	1840 nM	122	6800 nM	14.5 µM (≈ 6.23 µg/mL)	4	450	15 nM	9.28	317 ×10⁻⁶ cm/s
COc1cccc(CNCCCNc2ccnc3cc(Oc4cccc(N(C)C)c4)ccc23)c1O	2040 nM	215.1	7300 nM	14.5 µM (≈ 6.85 µg/mL)	4	765	10 nM	9.28	317 ×10⁻⁶ cm/s
CC(C)(C)c1ccc(Oc2ccc3c(NCCCNCc4ccc5c(c4)OCO5)ccnc3c2)cc1	2450 nM	17.9	900 nM	14.5 µM (≈ 7.01 µg/mL)	0.4	7	137 nM	9.28	317 ×10⁻⁶ cm/s
COc1ccc(F)cc1CNCCCNc1ccnc2cc(Oc3ccc(C(C)(C)C)cc3)ccc12	2780 nM	26.2	7200 nM	14.5 µM (≈ 7.07 µg/mL)	3	68	106 nM	9.28	317 ×10⁻⁶ cm/s
COc1cccc(Oc2ccc3c(NCCCNCc4cccc(OC)c4O)ccnc3c2)c1	3030 nM	42	5300 nM	14.5 µM (≈ 6.66 µg/mL)	2	74	72 nM	9.28	317 ×10⁻⁶ cm/s
COc1cccc(CNCCCNc2ccnc3cc(Oc4ccc(F)cc4)ccc23)c1O	3130 nM	282.2	11000 nM	14.5 µM (≈ 6.49 µg/mL)	4	990	11 nM	9.28	317 ×10⁻⁶ cm/s
CN(C)c1cccc(Oc2ccc3c(NCCCNCc4ccc5c(c4)OCO5)ccnc3c2)c1	3930 nM	2.9	16000 nM	14.5 µM (≈ 6.82 µg/mL)	4	12	1360 nM	9.28	317 ×10⁻⁶ cm/s
CC(C)(C)c1ccc(Oc2ccc3c(NCCCNCc4ccco4)ccnc3c2)cc1	4810 nM	4.3	3100 nM	14.5 µM (≈ 6.23 µg/mL)	1	3	1110 nM	9.28	317 ×10⁻⁶ cm/s
COc1ccccc1Oc1ccc2c(NCCCNCc3cccc(OC)c3O)ccnc2c1	5700 nM	626.4	11200 nM	14.5 µM (≈ 6.66 µg/mL)	2	1227	9 nM	9.28	317 ×10⁻⁶ cm/s
c1ccc(Oc2ccc3c(NCCCNCc4ccco4)ccnc3c2)cc1	5970 nM	19	15200 nM	14.5 µM (≈ 5.42 µg/mL)	3	48	314 nM	9.28	317 ×10⁻⁶ cm/s
COc1ccc(-c2ccc3c(NCCCNCc4ccco4)ccnc3c2)cc1	23 nM	2.2	6000 nM	32 µM (≈ 12.4 µg/mL)	261.9	565.7	11 nM	9.47	237 ×10⁻⁶ cm/s
COc1ccc(F)cc1CNCCCNc1ccnc2cc(Cc3ccc4c(c3)OCO4)ccc12	24 nM	0.8	6040 nM	32 µM (≈ 15.2 µg/mL)	255.8	194.7	31 nM	9.47	237 ×10⁻⁶ cm/s
